# Screening results: PubChem, several laboratories
# Compounds with a hit are over-represented: about 2.2% of the library has one in this group of screens.
# Tn6 DDE FP: disrupts Tn6 cyclic peptide binding to fibrin D-Dimer-E complex; Fibrin DD(E) TRITC-Tn6 fluorescence polarization displacement; inhibition, % at 8.3 µM; 370,000 tested, 0.21% active;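 active = inhibition above a per-campaign cutoff: mean of compounds within control limits plus 3 SD, cut at about 15% in these data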;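 note: 0% = median of all compound wells on the plate and 100% = blocking peptide control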
# Target sequence (P02675 whole entry, looked up): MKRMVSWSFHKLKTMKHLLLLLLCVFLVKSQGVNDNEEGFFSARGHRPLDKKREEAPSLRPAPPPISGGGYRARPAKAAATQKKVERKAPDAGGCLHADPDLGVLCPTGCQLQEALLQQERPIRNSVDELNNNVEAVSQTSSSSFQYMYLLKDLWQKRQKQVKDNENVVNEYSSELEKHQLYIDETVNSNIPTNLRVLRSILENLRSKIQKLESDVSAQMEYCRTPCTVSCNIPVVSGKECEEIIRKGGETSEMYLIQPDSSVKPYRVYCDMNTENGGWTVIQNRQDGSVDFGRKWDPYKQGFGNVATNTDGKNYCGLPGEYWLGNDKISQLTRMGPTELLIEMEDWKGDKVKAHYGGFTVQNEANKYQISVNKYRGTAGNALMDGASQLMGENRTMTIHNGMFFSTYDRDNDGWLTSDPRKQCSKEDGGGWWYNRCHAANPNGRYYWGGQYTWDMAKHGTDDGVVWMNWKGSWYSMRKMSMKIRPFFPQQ
# proKLK7 act: activates the human kallikrein-7 zymogen | P49862 | activation, % at 7 µM | purified proKLK7, EDANS-DABCYL substrate fluorescence; 100% is mature enzyme control, 0% vehicle | 370,000 tested, 0.9% active | AID 652039;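 active = activation above the mean of all tested compounds plus 3 SD, computed per campaign excluding outliers beyond control limits, cut at about 13% in these data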
# SKN-1 inh: C. elegans SKN-1 inhibition | C. elegans VP596 Pgst-4::GFP/RFP ratio, acrylamide-induced, 24 h | inhibition, % at 21.8 µM | 360,000 tested, 0.49% active | AID 624304;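 active = interference check ratio from 0.5 to 1.5 plus GFP to RFP signal ratio inhibition reaching or exceeding a fixed threshold, cut at about 30% in these data, passing the limit was not always enough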
# MT1-MMP act inh: inhibitors of human MT1-MMP activation. P50281. HT1080 RFP-PRO-GFP cells, GFP/RFP ratio fluorescence, overnight; percent of plate control window, DMSO zero. GFP/RFP ratio change, % at 20 µM. 360,000 tested, 0.061% active. AID 651647;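 active = GFP/RFP ratio change of at least 30% with cell ATP level not reduced by more than half and red fluorescence within 50% of control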
#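 system = RFP-PRO-GFP reporter HT1080 cells | dosing = 20 µM single dose, 1% DMSO | timing = overnight cell settling, then overnight compound exposure, 37 °C, 5% CO2 | read-out basis = GFP/RFP fluorescence ratio | controls = DMSO and RFP-L50D-GFP cell wells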
# DDE Tn7 FP inh: disrupts Tn7 cyclic peptide binding to fibrin D-Dimer-E complex. FP displacement of FITC-Tn7 peptide from fibrin DD(E); 0% = median of compound wells per plate. inhibition, % at 8.3 µM. 370,000 tested, 0.13% active;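 active = inhibition above the mean of compounds falling within the control limits plus 3 SD of them, cut at about 14% in these data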;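 note: 0% = plate median of compound wells and 100% = 10 µM Aha-Tn7 peptide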
#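 Test system – human fibrin DD(E) · Times – 10 min preincubation, 3 h with tracer, room temperature · Detection – fluorescence polarization of the labelled Tn7 tracer · Measure – percent inhibition normalized to high-control wells · Benchmarks – high control wells with 10 µM unlabelled Aha-Tn7 peptide (full inhibition) · Repeats – singlicate testing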
# Neddylation inh: cullin neddylation inhibition; P61081+Q13564; 360,000 tested, 0.58% active; calls only at 25 µM; TR-FRET cullin neddylation, biochemical; in the data active = inhibition above about 36%
# Neddyl inh conf: cullin neddylation inhibition, confirmation; calls only at 25 µM; shares compounds with Neddylation inh; TR-FRET cullin neddylation biochemical assay; 1,800 tested, 13% active; in the data active = inhibition above about 40%;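 note: neddylation substrate is the cullin 1 ring ligase complex with SKP2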
# * marks the source's active call; other numbers are inactive results; i = inactive; nt = no result shown; + = active, no number.
SMILES,Tn6 DDE FP,proKLK7 act,SKN-1 inh,MT1-MMP act inh,DDE Tn7 FP inh,Neddylation inh,Neddyl inh conf
COC(=O)c1sccc1NC(=O)C1C2C=CC(O2)C1C(=O)O (stereo unspecified),2.3,-0.2,-23.2,-2.9,-4.7,i,nt
CCOC(=O)N1CCN(S(=O)(=O)c2ccc3c4c(cccc24)C(=O)N3)CC1,-0.3,8.6,1.5,-0.5,-3.6,+,+
Nc1c2c(=O)oc(-c3ccccc3)cc2nn1-c1ccccc1,0.3,-1.4,10.5,7.2,-1.8,+,+
O=C1Nc2ccc(S(=O)(=O)N3CCCC3)c3cccc1c23,-0.7,5.4,11.1,-0.5,-6.2,+,i
Cc1cc(C)c2c(N)c(C(=O)c3ccccc3Cl)sc2n1,-17.7,-0.7,-3.9,1.5,-9.1,i,nt
Cc1c(C#N)c(O)n(CCO)c(=O)c1N=Nc1ccccc1,8.8,-0.5,39.7*,5.5,2.3,i,nt
CC(C)(C)c1ccc(NC(=O)C2CCCN(c3cnccn3)C2)cc1 (stereo unspecified),-2.2,-0.2,11.4,3.3,4.2,+,i
CN(C)c1ccc(C=c2c3ccccc3n3c2cc(-c2ccccc2)[n+]3C)cc1,-14.1,0.7,82.9,9.5,-0.2,i,nt
C[n+]1c2n(c3ccccc31)N=C(c1cc(C(C)(C)C)c(O)c(C(C)(C)C)c1)CS2,1.9,-0.1,-0.6,-24.1,-8.3,i,nt
Cc1ccc(-n2nc(C)c3c(C)cc(=O)[nH]c32)cc1,-12.2,1.5,-4.1,-3.7,1.5,+,i
CCOCCCn1c(=NC(C)=O)c(C#N)cc2c(=O)n3cccc(C)c3nc21,2.6,11.6,14.7,-3.9,-8.7,nt,nt
COc1ccnc(CS(=O)c2nc3cc(C(O)(F)F)ccc3[nH]2)c1OC (stereo unspecified),-2.9,1.0,13.7,1.3,3.8,i,nt
O=C(Cn1nc(-c2ccco2)ccc1=O)Nc1ccc(Br)cc1,-0.6,4.1,20.7,2.9,-2.1,+,nt
COc1ccc(NC(=O)c2cc(-c3ccco3)on2)c(OC)c1,0.6,12.5,13.0,-2.3,-1.8,i,nt
COc1ccc(CCNC(=O)COc2ccc(S(=O)(=O)NC3CCCCC3)cc2Cl)cc1OC,-1.7,0.3,9.3,-4.7,0.3,i,nt
O=c1c2ccccc2[nH]c(=S)n1CCCN1CCOCC1,-7.7,-0.2,-4.6,-0.1,-2.2,i,nt
N#Cc1ccc(/C=C(\C(=O)C(=O)O)c2ccc3ccccc3n2)cc1,2.1,-0.5,-2.2,-27.6,2.2,+,i
Clc1ccsc1-c1ccc2ccccc2n1,-0.2,-0.2,89.7*,-5.1,-0.3,i,nt
C=CCOc1c(CNc2cccc(C(=O)O)c2)cccc1OCC,5.0,-1.2,-4.5,-3.3,-1.6,+,i
CC(=O)Nc1ccc(NC(=O)c2cc(-c3ccc(C)cc3O)n[nH]2)cc1,4.3,0.2,3.7,1.7,-2.4,+,+
O=c1c[n+]([O-])c2ccccc2n1OCc1c(F)cccc1F,-8.2,0.3,11.8,-48.7,-6.5,+,+
COc1cccc(OC)c1C(=O)NC(=S)NNC(=O)[C@H]1C[C@@H]1c1ccccc1,-3.4,0.1,8.9,1.7,0.1,+,i
COc1cc(C(=O)NCCSc2ccccc2)cc(OC)c1OC,-5.8,0.1,-7.3,2.9,3.4,i,nt
COCCNC(=O)c1cnn2c(C(F)F)cc(-c3ccccc3)nc12,-2.1,1.8,2.2,0.3,3.1,+,i
